For assay [1], the system named is Mus musculus. Description: Ability to reverse electroconvulsive shock (ECS) induced amnesia in mice, after administering intraperitoneally, at a dose of 80 mg/kg. Type of assay: functional. The conditions noted are these: route intraperitoneal. The method, boiled down: (§1)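 Male CF-1 mice (20-25 g), five groups of 20, trained in one trial on step-through inhibitory avoidance (darkened chamber). ECS given 2 h after training. Test drug or vehicle placebo injected ip 2 h after ECS, 1 h before retention test. Entry into box within 60 s scored as amnesia. % reversal = (drug − base-line ECS+placebo)/(ceiling no-ECS+placebo − base-line) ×100.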

Assay [2] has as its system Mus musculus. Description: Ability to reverse electroconvulsive shock induced amnesia in mice, after administering intraperitoneally at a dose of 20 mg/kg. The assay is classed as functional. The conditions noted are these: route intraperitoneal. The method, boiled down: as §1
Assay [3] deals with Mus musculus. As to the kind of experiment: Ability to reverse electroconvulsive shock (ECS) induced amnesia in mice, after administering intraperitoneally, at a dose of 5 mg/kg. The conditions noted are these: route intraperitoneal. Type of assay: functional. Summed up:
as §1

The subject of assay [4] is Mus musculus. As to the kind of experiment: Compound was evaluated for the ability to reverse electroconvulsive shock (ECS) induced amnesia in mice, after administering intraperitoneally, at a dose of 5 mg/kg. As to conditions: route intraperitoneal. The assay is classed as functional. Summed up:
as §1

The subject of assay [5] is Mus musculus. Description: Ability to reverse electroconvulsive shock (ECS) induced amnesia in mice, after administering intraperitoneally, at a dose of 80.0 mg/kg. Type of assay: functional. The conditions noted are these: route intraperitoneal. Summed up:
as §1

Assay [6] relates to Mus musculus. As to the kind of experiment: Ability to reverse electroconvulsive shock induced amnesia in mice, after administering intraperitoneally at a dose of 1.25 mg/kg. The assay is classed as functional. As to conditions: route intraperitoneal. The method, boiled down:
as §1

In assay [7] the test system is Mus musculus. Description: Ability to reverse electroconvulsive shock (ECS) induced amnesia in mice, after administering intraperitoneally, at a dose of 10.0 mg/kg. The assay is classed as functional. As to conditions: route intraperitoneal. Summed up:
as §1

Assay [8] deals with Mus musculus. Description: Ability to reverse electroconvulsive shock induced amnesia in mice, after administering intraperitoneally at a dose of 2.5 mg/kg. As to conditions: route intraperitoneal. The assay is classed as functional. The method, boiled down:
as §1

For assay [9], the system named is Mus musculus. As to the kind of experiment: Ability to reverse electroconvulsive shock induced amnesia in mice, after administering intraperitoneally at a dose of 20.0 mg/kg. Type of assay: functional. As to conditions: route intraperitoneal. Summed up: as §1
Assay [10] relates to Mus musculus. As to the kind of experiment: Ability to reverse electroconvulsive shock induced amnesia in mice, after administering intraperitoneally at a dose of 5 mg/kg. The assay is classed as functional. The conditions noted are these: route intraperitoneal. The method, boiled down:
as §1

The test system of assay [11] is Mus musculus. Description: Ability to reverse electroconvulsive shock (ECS) induced amnesia in mice, after administering intraperitoneally, at a dose of 0.31 mg/kg. As to conditions: route intraperitoneal. Type of assay: functional. Summed up: as §1
Assay [12] concerns Mus musculus. As to the kind of experiment: Ability to reverse electroconvulsive shock (ECS) induced amnesia in mice, after administering intraperitoneally, at a dose of 0.63 mg/kg. Type of assay: functional. As to conditions: route intraperitoneal. Summed up: as §1
Assay [13] has as its system Mus musculus. As to the kind of experiment: Ability to reverse electroconvulsive shock (ECS) induced amnesia in mice, after administering intraperitoneally, at a dose of 160 mg/kg. The assay is classed as functional. The conditions noted are these: route intraperitoneal. The method, boiled down: as §1
Assay [14] deals with Mus musculus. Description: Compound was evaluated for the ability to reverse electroconvulsive shock (ECS) induced amnesia in mice, after administering intraperitoneally, at a dose of 320 mg/kg. Type of assay: functional. The conditions noted are these: route intraperitoneal. The method, boiled down:
as §1

In assay [15] the test system is Mus musculus. Description: Compound was evaluated for the ability to reverse electroconvulsive shock (ECS) induced amnesia in mice, after administering intraperitoneally, at a dose of 10 mg/kg. The assay is classed as functional. As to conditions: route intraperitoneal. The method, boiled down:
as §1

The subject of assay [16] is Mus musculus. Description: Compound was evaluated for the ability to reverse electroconvulsive shock (ECS) induced amnesia in mice, after administering intraperitoneally, at a dose of 40.0 mg/kg. The conditions noted are these: route intraperitoneal. Type of assay: functional. The method, boiled down: as §1
Assay [17] deals with Mus musculus. Description: Compound was evaluated for the ability to reverse electroconvulsive shock (ECS) induced amnesia in mice, after administering intraperitoneally, at a dose of 40 mg/kg. The assay is classed as functional. As to conditions: route intraperitoneal. The method, boiled down: as §1
Assay [18] relates to Mus musculus. As to the kind of experiment: Compound was evaluated for the ability to reverse electroconvulsive shock (ECS) induced amnesia in mice, after administering intraperitoneally, at a dose of […] mg/kg. The assay is classed as functional. Summed up: as §1
The subject of assay [19] is Mus musculus. Description: Compound was evaluated for the ability to reverse electroconvulsive shock (ECS) induced amnesia in mice, after administering intraperitoneally, at a dose of 80.0 mg/kg; 18 of 20 mice died at this dose. The assay is classed as functional. As to conditions: route intraperitoneal. Summed up: as §1
In assay [20] the test system is Mus musculus. As to the kind of experiment: Compound was evaluated for the ability to reverse electroconvulsive shock (ECS) induced amnesia in mice, after administering intraperitoneally, at a dose of 320.0 mg/kg; 18 of 20 mice died at this dose before completion of the test. Details: dose 320 mg/kg. The assay is classed as functional, organism-based. Summed up: as §1

Several values for one entry are separate records, joined by “and”; a condition that tells them apart may be missing. Equal entries are not always repeated.

As for `NC(=O)CN1CCCC1=O` [PIRACETAM], the Amnesia reversal was 15% and 10% in the assay on Mus musculus [1] (80 mg/kg); 20% with Mus musculus [2]; 10% in the assay with Mus musculus [3]; 15% in the assay on Mus musculus [4].

Consider `CC(C)CN(CCNC(=O)CN1CCCC1=O)CC(C)C`, for which the Amnesia reversal in the assay on Mus musculus [5] turned out to be 15%; in the assay on Mus musculus [6], 25%; in the assay on Mus musculus [7], 25%; in the assay on Mus musculus [8], 33%; in the assay on Mus musculus [9], 25%; in the assay with Mus musculus [10], 54%.

Regarding `Cn1c(=O)c2c(ncn2C)n(C)c1=O` [CAFFEINE], the Amnesia reversal stood at 10% in the assay with Mus musculus [11]; 5% with Mus musculus [12]; 0% with Mus musculus [6]; 10% in the assay on Mus musculus [8]; 0% in the assay with Mus musculus [3].

In the case of `O=C(CN1CCCC1=O)NCCCN1CCOCC1`, the Amnesia reversal in the assay on Mus musculus [5] is reported as 58%; with Mus musculus [13], 54%; in the assay with Mus musculus [9] it was 17%; in the assay with Mus musculus [14] it was 15%; with Mus musculus [10] it was 0%.

In the case of `CCC1CCC(=O)N1CC(=O)NCCN(C(C)C)C(C)C` (configuration not stated), the Amnesia reversal in the assay on Mus musculus [12] is reported as 20%; with Mus musculus [6], 20%; with Mus musculus [7], 60%; with Mus musculus [8], 58%; with Mus musculus [9], 17%; in the assay on Mus musculus [10], 58%.

On to `COC(=O)C(c1ccccc1)C1CCCCN1` (configuration not stated) [METHYLPHENIDATE], for which the Amnesia reversal is 15% in the assay on Mus musculus [6]; 10% in the assay on Mus musculus [7]; 10% with Mus musculus [8]; 15% in the assay on Mus musculus [9]; 15% in the assay with Mus musculus [10].

Turning to `CC1CCCC(C)N1CCCNC(=O)CN1CCC(c2ccccc2)C1=O` (configuration not stated), the Amnesia reversal with Mus musculus [1] was found to be 0%; in the assay on Mus musculus [2], 67%; in the assay on Mus musculus [4], 50%.

As to `CN(C)CCCN1c2ccccc2CCc2ccccc21` [IMIPRAMINE], the Amnesia reversal with Mus musculus [15] stood at 10%; in the assay with Mus musculus [2] it was 5%; in the assay with Mus musculus [16] it was 15%; with Mus musculus [10], 10%.

On to `C1CCc2nnnn2CC1` [PENTYLENETETRAZOL], for which the Amnesia reversal in the assay with Mus musculus [15] stood at 10%; in the assay on Mus musculus [8], 15%; with Mus musculus [2], 15%; in the assay with Mus musculus [17], 15%; in the assay with Mus musculus [10] it was 20%.

For `[Cl-].[Li+]` [CHLOROLITHIUM], the Amnesia reversal with Mus musculus [1] is reported as 20%; with Mus musculus [12], 15%; with Mus musculus [6] it was 10%; in the assay on Mus musculus [7] it was 30%; with Mus musculus [8], 15%; in the assay with Mus musculus [9], 25%. The Amnesia reversal with Mus musculus [17] amounted to 30%; with Mus musculus [10], 15%.

`N[C@@H]1C[C@H]1c1ccccc1.N[C@H]1C[C@@H]1c1ccccc1` [TRANYLCYPROMINE]: the Amnesia reversal amounted to 10% in the assay with Mus musculus [6], 10% with Mus musculus [7], 5% in the assay on Mus musculus [8] and 15% with Mus musculus [10].

Turning to `CCC1(C)CC(=O)NC1=O` (configuration not stated) [ETHOSUXIMIDE], the Amnesia reversal with Mus musculus [1] worked out at 10%; in the assay on Mus musculus [15], 15%; in the assay with Mus musculus [13] it was 10%; in the assay with Mus musculus [2], 12%; in the assay with Mus musculus [17], 10%.

Take `NC1=NC(=O)C(c2ccccc2)O1` (configuration not stated) [PEMOLINE]: the Amnesia reversal in the assay with Mus musculus [15] is listed as 56%; in the assay with Mus musculus [8], 20%; in the assay on Mus musculus [2], 44%; in the assay with Mus musculus [16], 56%; with Mus musculus [3], 20%.

In the case of `CC1CCCCN1CCCNC(=O)CN1CCCC1=O` (configuration not stated), the Amnesia reversal was 17% with Mus musculus [5]; 0% in the assay on Mus musculus [12]; 0% in the assay on Mus musculus [6]; 10% in the assay with Mus musculus [18]; 33% in the assay with Mus musculus [9]; 33% in the assay with Mus musculus [10].

`CN(C)CCCN1c2ccccc2Sc2ccc(Cl)cc21` [CHLORPROMAZINE]: the Amnesia reversal is reported as 15% in the assay with Mus musculus [11]; 20% in the assay with Mus musculus [12]; 10% with Mus musculus [6]; 0% in the assay on Mus musculus [8]; 0% in the assay with Mus musculus [10].

Consider `CCC1CCC(=O)N1CC(=O)NCCCN1C(C)CCCC1C` (configuration not stated), for which the Amnesia reversal came to 42% in the assay on Mus musculus [19]; 20% with Mus musculus [6]; 50% in the assay with Mus musculus [8]; 42% in the assay with Mus musculus [9]; 50% in the assay on Mus musculus [3].

Turning to `CC(C)(CNC(=O)CN1CCCC1=O)N1CCCCC1`, the Amnesia reversal with Mus musculus [5] stood at 55%; in the assay with Mus musculus [13] it was 45%; in the assay with Mus musculus [9] it was 27%; in the assay with Mus musculus [14], 27%; with Mus musculus [17], 73%; with Mus musculus [10], 18%.

Regarding `CC1CCCC(C)N1CCCCNC(=O)CN1CCCC1=O` (configuration not stated), the Amnesia reversal is on record as 100% in the assay with Mus musculus [1]; 60% with Mus musculus [13]; 60% with Mus musculus [2]; 18 of 20 mice died at this dose before completion of the test with Mus musculus [20]; 50% in the assay with Mus musculus [10].

The values above are taken from ChEMBL document CHEMBL1122658, “Amnesia-reversal activity of a series of N-[(disubstituted-amino)alkyl] -2-oxo-1-pyrrolidineacetamides, including pramiracetam” (1984).
